According to ChEMBL document CHEMBL1154567, “New lanostanoids of Ganoderma tsugae” (2000):
In brackets after ≈: the same amount, converted by molar mass. Numbered stars: 1 amine (or outer) side, 2 acyl side, 3 side chain; on linkers, the order of the positions; unused ones are H or OH. Bridge positions count the residues as written; N and C are the ends. Square brackets hold non-standard residues; d marks the D form. Peptide text beside a SMILES is read from it. I, II: the chains in the order shown. Actinocin(1to9) = Cc1c2oc3c(C)ccc(C(=O)[*:2])c3nc-2c(C(=O)[*:1])c(N)c1=O; NMeV = CN[C@H](C(=O)O)C(C)C; Sar = CNCC(=O)O

Tests used:
Assay type in all cases: functional
[1] = Cytotoxicity against human PLC/PRF/5 cells after 6 days by MTT assay; details: PLC-PRF-5, 144 h, read-out: ED50 (the source's name)
Outline: (§1)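 Human lines (hepatoma PLC/PRF/5, T24, cervical carcinoma HT-3 and SiHa) were kept in DMEM with 10% FBS, 2 mM L-glutamine and penicillin/streptomycin, plus 10 mM HEPES pH 7.3, at 37 °C in CO2. Cells at 1-3 × 10³/100 µL had 6 h to attach, then fresh medium with graded drug concentrations was added for 6 days. Survival was read by 4 h MTT (1 mg/mL in PBS, 10 µL) at 37 °C, with DMSO solubilization.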

[2] = tested on: T-24; experiment: Cytotoxicity against human T24 cells after 6 days by MTT assay; details: T-24, 144 h, read-out: ED50 (the source's name); outline: as §1
[3] = tested on: HT-3; experiment: Cytotoxicity against human HT3 cells after 6 days by MTT assay; details: HT-3, 144 h, read-out: ED50 (the source's name); outline: as §1
[4] = tested on: SiHa; experiment: Cytotoxicity against human SiHa cells after 6 days by MTT assay; details: 144 h, read-out: ED50 (the source's name); outline: as §1
[5] = tested on: Ca-Ski; experiment: Cytotoxicity against human CaSKi cells after 6 days by MTT assay; details: 144 h, read-out: ED50 (the source's name)
Outline: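 CaSki (human cervical carcinoma) kept in DMEM with 10% FBS, 2 mM L-glutamine and penicillin/streptomycin. For the assay, 1-3 × 10³ cells/100 µL were seeded and left 6 h to attach. Medium was then replaced with fresh medium holding a range of drug concentrations, plus 10 mM HEPES pH 7.3, at 37 °C in CO₂. After 6 days, MTT (1 mg/mL in PBS) was added for 4 h. Formazan was dissolved in DMSO.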

[6] = Cytotoxicity against mouse 212 cells after 6 days by MTT assay; details: 144 h, read-out: ED50 (the source's name)
Outline: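 The 212 line is an inducible Ha-ras-transformed NIH/3T3 line. It was grown in alpha MEM with 10% calf serum and antibiotics, plus 10 mM HEPES pH 7.3, at 37 °C in CO2. Cells were seeded at 1-3 × 10³/100 µL and allowed 6 h to attach. Medium was then swapped for fresh medium carrying various drug concentrations for 6 days. MTT (10 µL of 1 mg/mL) was added for 4 h at 37 °C, and formazan was dissolved in DMSO.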

With `CC(C)=CCC[C@@H](C(=O)O)[C@H]1CC[C@@]2(C)C3=C(CC[C@]12C)[C@@]1(C)CCC(=O)C(C)(C)[C@@H]1CC3` as the compound, how does the EC50 [1] read?
Its EC50 is 12.1 µg/mL (≈ 26.6 µM).

And the EC50 [2]?
Its EC50 is 8.2 µg/mL (≈ 18 µM).

What about the EC50 [3] of the same compound?
Its EC50 is 6.9 µg/mL (≈ 15.2 µM).

And the EC50 [4]?
Its EC50 is 5.1 µg/mL (≈ 11.2 µM).

What about the EC50 [5] of the same compound?
Its EC50 is 7.2 µg/mL (≈ 15.8 µM).

Which EC50 [1] does the source give for `CC(=O)O[C@H]1CC[C@]2(C)C3=C(CC[C@H]2C1(C)C)[C@]1(C)CC[C@H]([C@@H](CCC=C(C)C)C(=O)O)[C@@]1(C)CC3` [ACETYL TRAMETENOLIC ACID] here?
Its EC50 is 9.2 µg/mL (≈ 18.4 µM).

What about the EC50 [2] of the same compound?
Its EC50 is 5.8 µg/mL (≈ 11.6 µM).

And the EC50 [5]?
Its EC50 is 3.9 µg/mL (≈ 7.82 µM).

Which EC50 [1] does the source give for `Cc1c2oc3c(C)ccc(C(=O)N[C@@H]4C(=O)N[C@H](C(C)C)C(=O)N5CCC[C@H]5C(=O)N(C)CC(=O)N(C)[C@@H](C(C)C)C(=O)O[C@@H]4C)c3nc-2c(C(=O)N[C@@H]2C(=O)N[C@H](C(C)C)C(=O)N3CCC[C@H]3C(=O)N(C)CC(=O)N(C)[C@@H](C(C)C)C(=O)O[C@@H]2C)c(N)c1=O` [DACTINOMYCIN] (I: T[dV]P[Sar][NMeV] / II: T[dV]P[Sar][NMeV]; ester I:1-I:C, II:1-II:C; linker I:N-II:N via Actinocin(1to9)) here?
Its EC50 is 0.0014 µg/mL (≈ 0.00112 µM).

What about the EC50 [2] of the same compound?
Its EC50 is 0.0015 µg/mL (≈ 0.00119 µM).

What about the EC50 [5] of the same compound?
Its EC50 is 0.0019 µg/mL (≈ 0.00151 µM).

Which EC50 [2] does the source give for `CC(C)=CCC[C@@H](C(=O)O)[C@H]1CC[C@@]2(C)C3=C(CC[C@]12C)[C@@]1(C)CC[C@H](O)C(C)(C)[C@@H]1CC3` [TRAMETENOLIC ACID] here?
The EC50 was 4.4 µg/mL (≈ 9.63 µM).

And the EC50 [3]?
The EC50 was 3.5 µg/mL (≈ 7.66 µM).

What about the EC50 [4] of the same compound?
The EC50 was 5.5 µg/mL (≈ 12 µM).

And the EC50 [5]?
The EC50 was 6.2 µg/mL (≈ 13.6 µM).

With `CC(=O)O[C@@H]1CC[C@]2(C)C3=C(CC[C@H]2C1(C)C)[C@]1(C)CC[C@H]([C@@H](CCC=C(C)C)C(=O)O)[C@@]1(C)CC3` [TSUGARIC ACID A] as the compound, how does the EC50 [1] read?
The EC50 was 6.8 µg/mL (≈ 13.6 µM).

What about the EC50 [2] of the same compound?
Its EC50 is 3.1 µg/mL (≈ 6.22 µM).

With `C=C(C)C(C)CC[C@@H](C(=O)O)[C@H]1[C@H](O)C[C@@]2(C)C3=C(CC[C@]12C)[C@@]1(C)CC[C@H](OC(C)=O)C(C)(C)[C@@H]1CC3` (stereo not given in full) [TSUGARIC ACID B] as the compound, how does the EC50 [6] read?
The EC50 was 10.3 µg/mL (≈ 19.5 µM).

For `CC(=O)O[C@@H]1CC[C@]2(C)C3=C(CC[C@H]2C1(C)C)[C@]1(C)CC[C@H]([C@@H](CCC=C(C)C)C(=O)O[C@@H]2O[C@H](CO)[C@@H](O)[C@H](O)[C@H]2O)[C@@]1(C)CC3` [TSUGARIOSIDE A], which EC50 [2] is on record?
Its EC50 is 1.73 µg/mL (≈ 2.62 µM).

And the EC50 [3]?
The EC50 was 6.8 µg/mL (≈ 10.3 µM).

What about the EC50 [4] of the same compound?
The EC50 was 8.4 µg/mL (≈ 12.7 µM).

With `C=C(C)/C(C)=C\C[C@@H](C(=O)O[C@@H]1OC[C@@H](O)[C@H](O)[C@H]1O)[C@H]1CC[C@@]2(C)C3=C(CC[C@]12C)[C@@]1(C)CC[C@@H](OC(C)=O)C(C)(C)[C@@H]1CC3` [TSUGARIOSIDE C] as the compound, how does the EC50 [1] read?
Its EC50 is 6.5 µg/mL (≈ 10.1 µM).

What about the EC50 [2] of the same compound?
Its EC50 is 8.6 µg/mL (≈ 13.4 µM).

What about the EC50 [3] of the same compound?
Its EC50 is 7.2 µg/mL (≈ 11.2 µM).

What about the EC50 [4] of the same compound?
Its EC50 is 9.5 µg/mL (≈ 14.8 µM).
